Source: ChEMBL document CHEMBL2396655, “Design, synthesis, and biological evaluation of (E)-N-aryl-2-arylethenesulfonamide analogues as potent and orally bioavailable microtubule-targeted anticancer agents” (J Med Chem, 2013)

Key:
[1] = system: DU-145; experiment: Cytotoxicity against human DU145 cells after 96 hrs by trypan blue exclusion assay; type: functional, cell-based; details: for IC50: DU-145, 96 h
In short: (§1)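 Cells were grown in DMEM or RPMI with 10% FBS and plated at 2.5×10⁴ cells/well in 12-well dishes. Compounds were added 24 h later at various concentrations. After 96 h, viable cells were counted by trypan blue exclusion from duplicate wells. Results are the mean of two independent experiments.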

[2] = system: K562; experiment: Cytotoxicity against human K562 cells after 96 hrs by trypan blue exclusion assay; type: functional, cell-based; details: for IC50: K562, 96 h; in short: as §1

| SMILES | Activity [1] | IC50 [1] [µM] | Activity [2] | IC50 [2] [µM] |
| --- | --- | --- | --- | --- |
| COc1cc(OC)c(/C=C/S(=O)(=O)Nc2ccc(OC)c(F)c2)c(OC)c1 | Dose-dependent effect | 0.2 | Dose-dependent effect | 0.075 |
| COC(=O)C(Nc1cc(NS(=O)(=O)/C=C/c2c(OC)cc(OC)cc2OC)ccc1OC)c1ccccc1 (stereo unspecified) | Dose-dependent effect | 2.5 | Dose-dependent effect | 2.5 |
| COc1ccc(/C=C/S(=O)(=O)Nc2ccc(OC)c(F)c2)cc1 | Dose-dependent effect | 5 | Dose-dependent effect | 1 |
| COc1ccc(NS(=O)(=O)/C=C/c2c(F)c(F)c(F)c(F)c2F)cc1F | Dose-dependent effect | 10 | Dose-dependent effect | 10 |
| COc1ccc(NS(=O)(=O)/C=C/c2cc(OC)c(OC)c(OC)c2)cc1N | Dose-dependent effect | 35 | Dose-dependent effect | 15 |
| COc1cc(OC)c(/C=C/S(=O)(=O)Nc2cc(N)c(OC)c(N)c2)c(OC)c1 | Dose-dependent effect | 2.5 | Dose-dependent effect | 7.5 |
| COC(=O)C(Nc1cc(NS(=O)(=O)/C=C/c2c(OC)cc(OC)cc2OC)ccc1OC)c1ccc(Cl)cc1 (stereo unspecified) | Dose-dependent effect | 5 | Dose-dependent effect | 2.5 |
| COc1ccc(NS(=O)(=O)/C=C/c2c(F)c(F)c(F)c(F)c2F)cc1 | Dose-dependent effect | 10 | Dose-dependent effect | 5 |
| COc1ccc(/C=C/S(=O)(=O)Nc2c(F)c(F)c(F)c(F)c2F)cc1[N+](=O)[O-] | Dose-dependent effect | 100 | Dose-dependent effect | 75 |
| COC(=O)C(Nc1cc(NS(=O)(=O)/C=C/c2c(OC)cc(OC)cc2OC)ccc1OC)c1ccc(Br)cc1 (stereo unspecified) | Dose-dependent effect | 7.5 | Dose-dependent effect | 1 |
| COc1ccc(/C=C/S(=O)(=O)Nc2c(OC)cc(OC)cc2OC)cc1 | Dose-dependent effect | 7.5 | Dose-dependent effect | 2.5 |
| COc1ccc(NS(=O)(=O)/C=C/c2cc(OC)c(OC)c(OC)c2)cc1[N+](=O)[O-] | Dose-dependent effect | 75 | Dose-dependent effect | 75 |
| COc1ccc(NS(=O)(=O)/C=C/c2ccccc2OC)cc1 | Dose-dependent effect | 5 | Dose-dependent effect | 5 |
| COc1ccc(NS(=O)(=O)/C=C/c2c(F)c(F)c(F)c(F)c2F)cc1N | Dose-dependent effect | 75 | Dose-dependent effect | 75 |
| COc1cc(OC)c(/C=C/S(=O)(=O)Nc2ccc(OC)c([N+](=O)[O-])c2)c(OC)c1 | Dose-dependent effect | 2.5 | Dose-dependent effect | 1 |
| COC(=O)CNc1cc(NS(=O)(=O)/C=C/c2c(OC)cc(OC)cc2OC)ccc1OC | Dose-dependent effect | 0.35 | Dose-dependent effect | 0.35 |
| COc1ccc(NS(=O)(=O)/C=C/c2c(OC)cc(O)cc2OC)cc1 | Dose-dependent effect | 10 | Dose-dependent effect | 10 |

| SMILES | Activity [1] | IC50 [1] [µM] | Activity [2] | IC50 [2] [µM] |
| --- | --- | --- | --- | --- |
| O=S(=O)(/C=C/c1c(F)c(F)c(F)c(F)c1F)Nc1c(F)c(F)c(F)c(F)c1F | Dose-dependent effect | 35 | Dose-dependent effect | 35 |
| COc1cc(OC)c(/C=C/S(=O)(=O)Nc2ccc(OC)c(OC(=O)C(C)(C)C3=C(C)C(=O)C=C(C)C3=O)c2)c(OC)c1 | Dose-dependent effect | 0.009 | Dose-dependent effect | 0.008 |
| COc1ccc(NS(=O)(=O)/C=C/c2c(OC)cc(OCCCC(=O)O)cc2OC)cc1[N+](=O)[O-] | Dose-dependent effect | 100 | Dose-dependent effect | 100 |
| COc1cc(OC)c(/C=C/S(=O)(=O)Nc2ccc(OC)c(OP(=O)(O)O)c2)c(OC)c1 | Dose-dependent effect | 0.04 | Dose-dependent effect | 0.0075 |
| O=S(=O)(/C=C/c1ccccc1)Nc1ccccc1 | Dose-dependent effect | 10 | Dose-dependent effect | 10 |
| COc1ccc(/C=C/S(=O)(=O)Nc2c(F)c(F)c(F)c(F)c2F)cc1N | Dose-dependent effect | 35 | Dose-dependent effect | 35 |
| COc1cc(OC)c(/C=C/S(=O)(=O)Nc2ccc(F)c(N)c2)c(OC)c1 | Dose-dependent effect | 10 | Dose-dependent effect | 5 |
| COc1ccc(NS(=O)(=O)/C=C/c2c(F)c(F)c(F)c(F)c2F)cc1[N+](=O)[O-] | Dose-dependent effect | 100 | Dose-dependent effect | 100 |
| COC(=O)C(Nc1cc(NS(=O)(=O)/C=C/c2c(OC)cc(OC)cc2OC)ccc1OC)c1ccc(F)cc1 (stereo unspecified) | Dose-dependent effect | 2.5 | Dose-dependent effect | 2.5 |
| O=S(=O)(/C=C/c1ccc(Br)cc1)Nc1ccc(F)cc1 | Dose-dependent effect | 10 | Dose-dependent effect | 10 |
| COc1cc(OC)c(/C=C/S(=O)(=O)Nc2ccc(F)c([N+](=O)[O-])c2)c(OC)c1 | Dose-dependent effect | 100 | Dose-dependent effect | 75 |
| COc1ccc(/C=C/S(=O)(=O)Nc2ccc(F)cc2)cc1 | Dose-dependent effect | 10 | Dose-dependent effect | 10 |
| COc1ccc(/C=C/S(=O)(=O)Nc2ccc(OC)cc2)cc1 | Dose-dependent effect | 5 | Dose-dependent effect | 5 |
| COc1ccc(NS(=O)(=O)/C=C/c2c(OC)cccc2OC)cc1 | Dose-dependent effect | 0.375 | Dose-dependent effect | 5 |
| COC(=O)C(C)Nc1cc(NS(=O)(=O)/C=C/c2c(OC)cc(OC)cc2OC)ccc1OC (stereo unspecified) | Dose-dependent effect | 0.1 | Dose-dependent effect | 0.3 |
| COc1ccc(NS(=O)(=O)/C=C/c2cc(OC)c(OC)c(OC)c2)cc1 | Dose-dependent effect | 35 | Dose-dependent effect | 35 |
| COc1ccc(NS(=O)(=O)/C=C/c2c(OC)cc(OCCCC(=O)O)cc2OC)cc1N | Dose-dependent effect | 10 | Dose-dependent effect | 10 |
